Measurements reported in ChEMBL document CHEMBL1125695, “Potential anti-AIDS drugs. Lipophilic, adenosine deaminase-activated prodrugs” (J Med Chem, 1991).

Legend:
[1] = Partition coefficient (logP); format: physicochemical; details: octanol/water
Method in brief: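 Microscale shake-flask method: compound from DMSO stock into 1.0 mL octanol-saturated 0.01 M potassium phosphate pH 7.0, then mixed with 1.0 mL buffer-saturated n-octanol at 24–26 °C. Stood 15 min, phases centrifuged, each analysed by HPLC. P is the octanol/buffer peak-area ratio; mean ± SD of three independent determinations.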

[2] = Kinetic parameter Vmax at pH 7.4 and 37 degree Centigrade; format: ADME
Method in brief: (§1)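 Calf intestinal mucosa adenosine deaminase with dideoxynucleoside substrates in 0.01 M Tris pH 7.4 at 37 °C. Aliquots quenched with cold 2 μM 2'-deoxycoformycin, ultrafiltered, and substrate loss followed by reversed-phase HPLC (CH3CN in pH 7.0 phosphate). Relative rates taken at 50 μM substrate with 0.7 unit/mL enzyme, referenced to ddA = 100.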

[3] = Kinetic parameter relative rate measured at 50 uM at pH 7.4 and 37 degree Centigrade; format: ADME; details: pH 7.4, 50 µM; method in brief: as §1
[4] = Anti-HIV activity (% toxicity) in ATH-8 cells at 5 uM in absence of 2'-deoxycoformycin at 20 uM; format: cell-based; details: human, ath-8, 5 µM
Method in brief: (§2)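 CD4+ ATH8 cells (200 000) exposed 1 h to cell-free HIV-1/IIIB, 43 TCID50 (1087 for one analogue), resuspended in 2 mL IL-2 medium with 15% fetal calf serum, cultured at 37 °C in 5% CO2 with or without compound; dCF alone 5 μM. Day 8 viable cells counted by dye exclusion. % protection and % toxicity computed versus infected-untreated and uninfected-untreated cells; ≤0 given as 0%. Minimum two separate experiments; representative test reported.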

[5] = Anti-HIV activity (% toxicity) in ATH-8 cells at 5 uM in absence of 2'-deoxycoformycin at 50 uM; format: cell-based; details: human, ath-8, 5 µM; method in brief: as §2
[6] = Anti-HIV activity (% toxicity) in ATH-8 cells at 5 uM in presence of 2'-deoxycoformycin at 0 uM; format: cell-based; details: human, ath-8, 5 µM; method in brief: as §2
[7] = Anti-HIV activity (% toxicity) in ATH-8 cells at 5 uM in presence of 2'-deoxycoformycin at 10 uM; format: cell-based; details: human, ath-8, 5 µM; method in brief: as §2
[8] = Anti-HIV activity (% toxicity) in ATH-8 cells at 5 uM in presence of 2'-deoxycoformycin at 100 uM; format: cell-based; details: human, ath-8, 5 µM; method in brief: as §2
[9] = Anti-HIV activity (% toxicity) in ATH-8 cells at 5 uM in presence of 2'-deoxycoformycin at 20 uM; format: cell-based; details: human, ath-8, 5 µM; method in brief: as §2
[10] = Anti-HIV activity (% toxicity) in ATH-8 cells at 5 uM in presence of 2'-deoxycoformycin at 50 uM; format: cell-based; details: human, ath-8, 5 µM; method in brief: as §2
[11] = Anti-HIV activity (% toxicity) in ATH-8 cells at 5 uM in absence of 2'-deoxycoformycin at 0 uM; format: cell-based; details: human, ath-8, 5 µM; method in brief: as §2
[12] = Anti-HIV activity (% toxicity) in ATH-8 cells at 5 uM in absence of 2'-deoxycoformycin at 10 uM; format: cell-based; details: human, ath-8, 5 µM; method in brief: as §2
[13] = Anti-HIV activity (% toxicity) in ATH-8 cells at 5 uM in absence of 2'-deoxycoformycin at 100 uM; format: cell-based; details: human, ath-8, 5 µM; method in brief: as §2
[14] = Anti-HIV activity (% protection) in ATH-8 cells at 5 uM in absence of 2'-deoxycoformycin at 100 uM; format: functional, Homo sapiens; method in brief: as §2
[15] = Anti-HIV activity (% protection) in ATH-8 cells at 5 uM in absence of 2'-deoxycoformycin at 20 uM; format: functional, Homo sapiens; method in brief: as §2
[16] = Anti-HIV activity (% protection) in ATH-8 cells at 5 uM in absence of 2'-deoxycoformycin at 50 uM; format: functional, Homo sapiens; method in brief: as §2
[17] = Anti-HIV activity (% protection) in ATH-8 cells at 5 uM in presence of 2'-deoxycoformycin at 0 uM; format: functional, Homo sapiens; method in brief: as §2
[18] = Anti-HIV activity (% protection) in ATH-8 cells at 5 uM in presence of 2'-deoxycoformycin at 10 uM; format: functional, Homo sapiens; method in brief: as §2
[19] = Anti-HIV activity (% protection) in ATH-8 cells at 5 uM in presence of 2'-deoxycoformycin at 100 uM; format: functional, Homo sapiens; method in brief: as §2
[20] = Anti-HIV activity (% protection) in ATH-8 cells at 5 uM in presence of 2'-deoxycoformycin at 20 uM; format: functional, Homo sapiens; method in brief: as §2
[21] = Anti-HIV activity (% protection) in ATH-8 cells at 5 uM in presence of 2'-deoxycoformycin at 50 uM; format: functional, Homo sapiens; method in brief: as §2
[22] = Anti-HIV activity (% protection) in ATH-8 cells at 5 uM in absence of 2'-deoxycoformycin at 0 uM; format: functional, Homo sapiens; method in brief: as §2
[23] = Anti-HIV activity (% protection) in ATH-8 cells at 5 uM in absence of 2'-deoxycoformycin at 10 uM; format: functional, Homo sapiens; method in brief: as §2
[24] = (§3) Anti-HIV activity (% toxicity) in ATH-8 cells at 5 uM; format: cell-based; details: human, ath-8, 5 µM; method in brief: as §2
[25] = (§4) Anti-HIV activity (%toxicity) in ATH-8 cells at 5 uM; format: cell-based; details: human, ath-8, 5 µM; method in brief: as §2
[26] = as §4; format: cell-based; details: human, ath-8, 5 µM; method in brief: as §2; remark: listed apart in the source
[27] = as §4; format: cell-based; details: human, ath-8, 5 µM; method in brief: as §2; remark: listed apart in the source
[28] = Anti-HIV activity (%protection) in ATH-8 cells at 5 uM in absence of 2''-deoxycoformycin at 20 uM; format: functional, Homo sapiens; method in brief: as §2
[29] = Anti-HIV activity (%protection) in ATH-8 cells at 5 uM in absence of 2''-deoxycoformycin at 0 uM; format: functional, Homo sapiens; method in brief: as §2
[30] = Anti-HIV activity (%protection) in ATH-8 cells at 5 uM in absence of 2''-deoxycoformycin at 100 uM; format: functional, Homo sapiens; method in brief: as §2
[31] = Anti-HIV activity (%protection) in ATH-8 cells at 5 uM in absence of 2''-deoxycoformycin at 50 uM; format: functional, Homo sapiens; method in brief: as §2
[32] = Anti-HIV activity (%protection) in ATH-8 cells at 5 uM in absence of 2'-deoxycoformycin at 5 uM; format: functional, Homo sapiens; method in brief: as §2
[33] = as §3; format: cell-based; details: human, ath-8, 5 µM; method in brief: as §2; remark: listed apart in the source
[34] = (§5) Anti-HIV activity in ATH-8 cells at 5 uM in absence of 2''-deoxycoformycin at 20 uM; format: cell-based; details: human, ath-8, 5 µM; method in brief: as §2
[35] = as §5; format: functional, Homo sapiens; method in brief: as §2
[36] = Anti-HIV activity (% toxicity) in ATH-8 cells at 5 uM in absence of 2'-deoxycoformycin at 5 uM; format: cell-based; details: human, ath-8, 5 µM; method in brief: as §2
[37] = Anti-HIV activity (% toxicity) in ATH-8 cells at 5 uM in presence of 2'-deoxycoformycin at 5 uM; format: cell-based; details: human, ath-8, 5 µM; method in brief: as §2
[38] = Anti-HIV activity (% protection) in ATH-8 cells at 5 uM in absence of 2''-deoxycoformycin at 5 uM; format: functional, Homo sapiens; method in brief: as §2
[39] = Anti-HIV activity (% protection) in ATH-8 cells at 5 uM in presence of 2'-deoxycoformycin at 5 uM; format: functional, Homo sapiens; method in brief: as §2

Structure (SMILES): OCC1CC(F)C(n2cnc3cncnc32)O1 (configuration not stated)
- logP [1]: -0.4

Structure (SMILES): Cc1nc2c(N)ncnc2n1C1OC(CO)CC1F (configuration not stated)
- logP [1]: 0.1

Structure (SMILES): OCC1CC(F)C(n2cnc3c(Cl)ncnc32)O1 (configuration not stated)
- logP [1]: 0.32
- Vmax [2]: 0.026 µmol/min/unit
- Relative rate [3]: 0.06
- Toxicity [4]: 26%
- Toxicity [5]: 46%
- Toxicity [6]: 14%
- Toxicity [7]: 49%
- Toxicity [8]: 72%
- Toxicity [9]: 58%
- Toxicity [10]: 56%
- Toxicity [11]: 0%
- Toxicity [12]: 5%
- Toxicity [13]: 52%
- Protection [14]: 35%
- Protection [15]: 57%
- Protection [16]: 53%
- Protection [17]: 3%
- Protection [18]: 15%
- Protection [19]: 17%
- Protection [20]: 11%
- Protection [21]: 14%
- Protection [22]: 0%
- Protection [23]: 48%

Structure (SMILES): O=C(Nc1ncnc2c1ncn2C1OC(CO)CC1F)c1ccccc1 (configuration not stated)
- logP [1]: 0.73
- Toxicity [24]: 8%
- Toxicity [25]: 0%
- Toxicity [26]: 0%
- Toxicity [27]: 0%
- Protection [28]: 30%
- Protection [29]: 0%
- Protection [30]: 21%
- Protection [31]: 29%
- Protection [32]: 8%
- Toxicity [33]: 2%

Structure (SMILES): Nc1ncnc2c1ncn2[C@@H]1O[C@H](CO)C[C@@H]1F [LODENOSINE]
- Vmax [2]: 0.23 µmol/min/unit
- Relative rate [3]: 6
- Toxicity [4]: 0%
- Toxicity [5]: 0%
- Toxicity [6]: 11%
- Toxicity [9]: 17%
- Toxicity [10]: 54%
- Toxicity [11]: 0%
- Protection [15]: 70%
- Protection [16]: 84%
- Protection [17]: 0%
- Protection [20]: 68%
- Protection [21]: 48%
- Protection [22]: 0%

Structure (SMILES): Nc1ncnc2c1ncn2[C@H]1CC[C@@H](CO)O1
- logP [1]: -0.29
- Vmax [2]: 1.32 µmol/min/unit
- Relative rate [3]: 100
- Toxicity [7]: 22%
- Toxicity [12]: 0%
- Protection [18]: 86%
- Protection [23]: 100%

Structure (SMILES): Nc1ccn([C@H]2CC[C@@H](CO)O2)c(=O)n1 [ZALCITABINE]
- logP [1]: -1.33

Structure (SMILES): Cc1cn([C@H]2C[C@H](N=[N+]=[N-])[C@@H](CO)O2)c(=O)[nH]c1=O [ZIDOVUDINE]
- logP [1]: 0.05

Structure (SMILES): Cc1nc(N)c2ncn([C@@H]3O[C@H](CO)C[C@@H]3F)c2n1
- logP [1]: 0.12

Structure (SMILES): Nc1c2ncn(C3OC(CO)CC3F)c2nc[n+]1[O-] (configuration not stated)
- logP [1]: -1.38

Structure (SMILES): O=c1[nH]cnc2c1ncn2[C@H]1CC[C@@H](CO)O1 [DIDANOSINE]
- Toxicity [34]: 0%
- Protection [35]: 100%

Structure (SMILES): CNc1nc(C)nc2c1ncn2[C@@H]1O[C@H](CO)C[C@@H]1F
- logP [1]: 0.64

Structure (SMILES): CNc1ncnc2c1ncn2C1OC(CO)CC1F (configuration not stated)
- logP [1]: 0.27
- Vmax [2]: 0.00055 µmol/min/unit
- Relative rate [3]: 0.04
- Toxicity [4]: 0%
- Toxicity [36]: 0%
- Toxicity [5]: 6%
- Toxicity [6]: 11%
- Toxicity [7]: 7%
- Toxicity [8]: 70%
- Toxicity [9]: 0%
- Toxicity [37]: 3%
- Toxicity [10]: 46%
- Toxicity [11]: 0%
- Toxicity [12]: 0%
- Toxicity [13]: 44%
- Protection [14]: 27%
- Protection [15]: 32%
- Protection [16]: 37%
- Protection [38]: 13%
- Protection [17]: 0%
- Protection [18]: 2%
- Protection [19]: 0%
- Protection [20]: 0%
- Protection [39]: 1%
- Protection [21]: 0%
- Protection [22]: 0%
- Protection [23]: 24%

Structure (SMILES): OCC1CC(F)C(n2cnc3c(O)ncnc32)O1 (configuration not stated)
- logP [1]: -1.21
